Assay outcomes: PubChem BioAssay, The Scripps Research Institute Molecular Screening Center
mABHD4 FP = inhibitors of mouse ABHD4 | AID 720543 | purified mABHD4, FP-Rh probe fluorescence polarization | 370,000 tested, 0.54% active | inhibition, % at 8.92 µM;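 active means inhibition exceeding the mean over every tested compound plus 3 SD, cut at about 30% in these data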;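 further: 0% = plate median of compound wells and 100% = S159A mutant with DMSO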
Target sequence (Q8VD66 whole entry, looked up): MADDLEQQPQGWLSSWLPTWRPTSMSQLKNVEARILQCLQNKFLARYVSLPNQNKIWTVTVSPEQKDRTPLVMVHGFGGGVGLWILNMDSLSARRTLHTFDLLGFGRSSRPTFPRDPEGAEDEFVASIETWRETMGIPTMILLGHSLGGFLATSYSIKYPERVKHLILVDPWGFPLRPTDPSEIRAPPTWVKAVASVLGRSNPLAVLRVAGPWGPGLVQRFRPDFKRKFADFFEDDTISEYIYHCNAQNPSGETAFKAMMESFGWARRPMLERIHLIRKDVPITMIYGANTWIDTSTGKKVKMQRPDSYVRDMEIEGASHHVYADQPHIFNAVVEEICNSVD
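Test system: mABHD4 protein; Read-out basis: % inhibition; Incubation: 45 min + 60 min at 25 °C; Repeats: single replicate; Technique: fluorescence polarization with parallel and perpendicular emission, 525/598 nm; Compound: 8.92 µM, single dose; Benchmarks: full inhibition S159A mutant plus DMSO, zero as sample-well median.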
PRMT1 FP inh = inhibitors of human PRMT1; recombinant PRMT1, activity-based probe fluorescence polarization; 370,000 tested, 1.3% active; Q99873; inhibition, % at 2.79 µM;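 active means inhibition above about 21% made by adding two undisclosed values, limit read from the data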
SIAE primary = human SIAE inhibition, primary screen; Q9HAT2; SIAE FP-Rh probe binding, fluorescence polarization; inhibition, % at 9.66 µM; 370,000 tested, 0.69% active;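 active means inhibition above a cutoff: mean of compounds within the control limits plus 3 SD of those, cut at about 17% in these data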;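 further: 0% = plate median of compound wells and 100% = probe without SIAE protein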
rCAG RNA binder = binds r(CAG) RNA repeats. r(CAG) RNA repeat, TO-PRO-1 dye displacement fluorescence. inhibition, % at 3 µM. 370,000 tested, 1.3% active. AID 651821;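 active means inhibition above the plate cutoff, the mean of all test compounds on that plate plus 3 SD, cut at about 35% in these data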;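 further: 0% = DMSO alone and 100% = 100 µM mitoxantrone as full dye displacement; higher means more dye released from RNA so lower well fluorescence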
TCR CD3 inh = inhibitors of human TCR-CD3 interaction | TAMRA-labeled TCR probe fluorescence, biochemical | inhibition, % at 9.4 µM | 360,000 tested, 0.37% active | AID 651800;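 further: recombinant mutant TCR 2C K166C tagged with TAMRA read by polarization; 0% = receptor in buffer alone and 100% = receptor with positive control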
BSA probe FL = BSA probe counter-screen for TCR-CD3 inhibitors. shares compounds with TCR CD3 inh. TAMRA-labeled BSA probe fluorescence counterscreen. inhibition, % at 9.4 µM. 1,200 tested, 10% active. AID 652035; in the data active means inhibition above about 23%;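 further: 0% = buffer low control and 100% = reference high control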
TCR-CD3 conf = TCR-CD3 interaction inhibition, confirmation. shares compounds with TCR CD3 inh. TAMRA-labeled TCR probe fluorescence binding assay. inhibition, % at 9.4 µM. 1,200 tested, 48% active
* hit, by the source's call. Shown are actives, neighbours in structure and some others; about 3.3% of the full set was active somewhere. Unless noted, no stated cut-off is given here; in the data, active means inhibition above about 19%; inactive means the rest.

Cc1ccc(NC(=O)C2C3C=CC(O3)C2C(=O)O)cc1C (stereo unspecified) was read as mABHD4 FP 3, PRMT1 FP inh 5, SIAE primary 13, rCAG RNA binder 0 and TCR CD3 inh -4.
Screening COc1cccc(/C=C2\Sc3ccc(C(=O)NCc4cccnc4)cc3N(C)C2=O)c1 returned mABHD4 FP -8, PRMT1 FP inh 18, SIAE primary -19, rCAG RNA binder 14 and TCR CD3 inh 0.
Screening CNC(=S)NNC(=O)c1oc2nc(-c3ccccc3)cc(C)c2c1N returned mABHD4 FP 12, PRMT1 FP inh 18, SIAE primary -2, rCAG RNA binder 6, TCR CD3 inh 29*, BSA probe FL -1 and TCR-CD3 conf 18.
`O=c1cc(-c2ccc(O)c(O)c2)oc2cc(O)cc(O)c12` gave mABHD4 FP 26, PRMT1 FP inh 4, SIAE primary 3, rCAG RNA binder 12, TCR CD3 inh 25*, BSA probe FL -17 and TCR-CD3 conf 21*.
Screening O=C(CCCC1=NS(=O)(=O)c2ccccc2N1)N1CCN(c2ccccc2Cl)CC1 returned mABHD4 FP 1, PRMT1 FP inh -3, SIAE primary -2 and rCAG RNA binder 2.
Screening Cc1ccc(-c2ccc(/C=N/N3C(=O)C4C5C=CC(CC5)C4C3=O)o2)c([N+](=O)[O-])c1 (stereo unspecified) returned mABHD4 FP 15, PRMT1 FP inh 3, SIAE primary 9, rCAG RNA binder 0, TCR CD3 inh 22*, BSA probe FL 3 and TCR-CD3 conf 1.
Screening CC1CCCC=CC2CC(OC(=O)CN(C)C)CC2C(O)C=CC(=O)O1 (stereo unspecified) returned mABHD4 FP -18, PRMT1 FP inh 7, SIAE primary -4, rCAG RNA binder -1 and TCR CD3 inh -9.
Screening C=CCN1C(=O)[C@H](CC(=O)NCc2cccs2)[C@@]2(C(=O)OCC)CCCC=C12 returned mABHD4 FP 2, PRMT1 FP inh 2, SIAE primary -3 and rCAG RNA binder 2.
For COc1ccc(NC(=O)C(Cl)=C(Cl)Cl)cn1 the results were mABHD4 FP -3, PRMT1 FP inh -1, SIAE primary 0, rCAG RNA binder -3 and TCR CD3 inh 4.
`COc1ccc([C@@H]2CC=C(C(=O)O)CN2S(=O)(=O)c2ccc(Cl)cc2)cc1` gave mABHD4 FP 6, PRMT1 FP inh -3, SIAE primary -4, rCAG RNA binder 16 and TCR CD3 inh -6.
COc1ccc(CN[C@@H]2CC[C@@]34CCCN3C(=O)CCC[C@H]4C2)cc1 was read as mABHD4 FP 1, PRMT1 FP inh -3 and SIAE primary 0.
Cc1ccc(C(O)C(=O)c2ccco2)cc1 (stereo unspecified) was read as mABHD4 FP -1, PRMT1 FP inh 0, SIAE primary -6, rCAG RNA binder 1 and TCR CD3 inh -14.
`COc1c(-c2ccc(O)cc2)oc2cc(O)cc(O)c2c1=O` gave mABHD4 FP -2, PRMT1 FP inh 1, SIAE primary 6, rCAG RNA binder 13, TCR CD3 inh 32*, BSA probe FL -7 and TCR-CD3 conf 15.
`CCOC(=O)c1sc(NC(=O)C(CC)OC(=O)c2ccco2)nc1C` (stereo unspecified) gave mABHD4 FP -5, PRMT1 FP inh -1, SIAE primary -12, rCAG RNA binder 0, TCR CD3 inh 19*, BSA probe FL -1 and TCR-CD3 conf -1.
Screening COc1cc(NC(=O)Nc2cccn3nc(COCCO)nc23)cc(OC)c1OC returned mABHD4 FP -6, PRMT1 FP inh 0, SIAE primary 3, rCAG RNA binder -1 and TCR CD3 inh -11.
`COc1cc(C(=S)N2CCCC2)cc(Cl)c1OCC(=O)Nc1ccc(C)cc1C` gave mABHD4 FP -10, PRMT1 FP inh 22*, SIAE primary -12, rCAG RNA binder 0 and TCR CD3 inh -7.
CC(OC(=O)c1ccc(NC(=O)CC#N)cc1)C(=O)Nc1nc(-c2ccccc2)cs1 (stereo unspecified) was read as mABHD4 FP -12, PRMT1 FP inh 1, SIAE primary -39, rCAG RNA binder 32, TCR CD3 inh 35*, BSA probe FL 0 and TCR-CD3 conf 12.
For COc1cc(CN(C)CC2CCCN(CCc3ccccc3F)C2)cc(Cl)c1OC (stereo unspecified) the results were mABHD4 FP 6, PRMT1 FP inh 1, SIAE primary -1, rCAG RNA binder 0 and TCR CD3 inh 4.
Screening COc1cc([N+](=O)[O-])cc(/C=N/NC(=O)c2cccnc2)c1O returned mABHD4 FP 21, PRMT1 FP inh 0, SIAE primary 5, rCAG RNA binder 9, TCR CD3 inh 32*, BSA probe FL -11 and TCR-CD3 conf 19*.
For Cn1c(SCC(=O)NNC(=O)c2ccccc2O)nnc1-c1ccccc1 the results were mABHD4 FP 12, PRMT1 FP inh 0, SIAE primary 1, rCAG RNA binder 6, TCR CD3 inh 48*, BSA probe FL -6 and TCR-CD3 conf 42*.
For C=CCn1c(SCC(=O)NCc2ccco2)nnc1C1CCCCC1 the results were mABHD4 FP -6, PRMT1 FP inh -4, SIAE primary -1, rCAG RNA binder -1, TCR CD3 inh 20*, BSA probe FL 3 and TCR-CD3 conf -1.
Screening Cc1ccc(-c2nn(-c3ccccc3)cc2C(=O)Nc2ccc(C)c(S(=O)(=O)N3CCOCC3)c2)cc1 returned mABHD4 FP -12, PRMT1 FP inh -2, SIAE primary -7, rCAG RNA binder 13, TCR CD3 inh 69*, BSA probe FL 30* and TCR-CD3 conf 60*.
`O=C(CSc1nnc(-c2ccccc2O)n1Cc1ccccc1)NNC(=O)c1ccccc1O` gave mABHD4 FP 3, PRMT1 FP inh 0, SIAE primary 8, rCAG RNA binder 30, TCR CD3 inh 54*, BSA probe FL -3 and TCR-CD3 conf 45*.
Screening CCOC(=O)c1sc(N)c(C(=O)OC)c1C returned mABHD4 FP 3, PRMT1 FP inh -4, SIAE primary 5, rCAG RNA binder -1 and TCR CD3 inh 3.
Screening c1ccc(-c2cc3nc(NCc4ccc5c(c4)OCO5)ccn3n2)cc1 returned mABHD4 FP -18, PRMT1 FP inh -3, SIAE primary -8, rCAG RNA binder 7 and TCR CD3 inh -2.
For O=C(CCc1ccccc1)c1ccc2c(c1)OCCCO2 the results were mABHD4 FP 0, PRMT1 FP inh 3, SIAE primary -3, rCAG RNA binder 4 and TCR CD3 inh 0.
